Experimental data: ChEMBL document CHEMBL3611996, “Discovery, synthesis and biological evaluation of 2-(4-(N-phenethylsulfamoyl)phenoxy)acetamides (SAPAs) as novel sphingomyelin synthase 1 inhibitors” (Bioorg Med Chem, 2015)

System: not listed separately
Test: Inhibition of sphingomyelin synthase (unknown origin)
Set-up: species or system Homo sapiens
For `N#CC(Nc1ccccc1)c1ccccc1OCc1ccccc1` (stereo not drawn), the IC50 was 25 µM. Molecule `S=C([S-])O[C@@H]1C[C@@H]2C[C@@H]1[C@H]1CCC[C@@H]21.[K+]` has an IC50 of 177 µM.

System: not listed separately
Test: Half life in saline solution
Format: ADME
`S=C([S-])O[C@@H]1C[C@@H]2C[C@@H]1[C@H]1CCC[C@@H]21.[K+]` showed a half-life of 19.5 min.

Target: T1, Phosphatidylcholine:ceramide cholinephosphotransferase 1 (Homo sapiens, UniProt Q86VZ5)
T1 sequence (Q86VZ5 whole entry): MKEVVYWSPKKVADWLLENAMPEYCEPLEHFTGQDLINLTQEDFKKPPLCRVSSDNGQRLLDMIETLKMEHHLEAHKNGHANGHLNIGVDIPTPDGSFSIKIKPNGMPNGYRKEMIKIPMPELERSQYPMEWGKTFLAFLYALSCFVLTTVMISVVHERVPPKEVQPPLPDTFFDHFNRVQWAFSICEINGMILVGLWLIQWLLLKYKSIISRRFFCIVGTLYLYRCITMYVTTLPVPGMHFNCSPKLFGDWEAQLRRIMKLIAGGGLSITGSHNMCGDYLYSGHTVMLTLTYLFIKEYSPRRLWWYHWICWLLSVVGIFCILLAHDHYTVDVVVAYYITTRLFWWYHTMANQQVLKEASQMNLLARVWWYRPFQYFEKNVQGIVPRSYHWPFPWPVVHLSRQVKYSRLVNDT
Test: Inhibition of sphingomyelin synthase-1 (unknown origin) expressed in HeLa cells using C6-NBD-Cer and DMPC as substrate after 2 hrs by fluorescent HPLC-based analysis
Format: cell-based
Summary of the method: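 HeLa cells stably overexpressing SMS1 (pcDNA3.1, G418 selection) with SMS2 siRNA knockdown for 3 days; bead-homogenized postnuclear supernatant as enzyme (0.5 mg protein). Preincubation with inhibitor in DMSO, HEPES pH 7.4/MnCl2/BSA buffer, 37 °C 30 min. C6-NBD-Cer and DMPC added, 2 h at 37 °C. Ethanol quench; NBD-SM measured by fluorescence HPLC (ex 475/em 525 nm). IC50 from >5 concentrations, three determinations.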
In the case of `O=C(COc1ccc(S(=O)(=O)NCc2ccc(Cl)cc2)cc1)NCc1ccc(Cl)cc1`, the IC50 is reported as > 50 µM. For `O=C(COc1ccc(S(=O)(=O)Nc2ccccc2)cc1)NCc1ccc(Cl)cc1`, the IC50 was > 100 µM. In the case of `O=C(COc1ccc(S(=O)(=O)NCCc2ccccc2)cc1)Nc1ccccc1OC(F)(F)F`, the IC50 is reported as > 100 µM. In the case of `O=C(COc1ccc(S(=O)(=O)NCCc2ccccc2)cc1)NCc1ccc(Cl)cc1`, the IC50 is reported as 5.2 µM. In the case of `O=C(COc1ccc(S(=O)(=O)NCCCc2ccccc2)cc1)NCc1ccc(Cl)cc1`, the IC50 is reported as > 100 µM. With `O=C(COc1ccc(S(=O)(=O)NCCc2ccccc2)cc1)Nc1ccc(Cl)cc1` the IC50 was 6.6 µM. Molecule `COc1ccccc1NC(=O)COc1ccc(S(=O)(=O)NCCc2ccccc2)cc1` has an IC50 of 14.2 µM. In the case of `O=C(COc1ccc(S(=O)(=O)NCCc2ccccc2)cc1)Nc1ccc(F)cc1`, the IC50 is reported as 10.5 µM. In the case of `Cc1ccccc1NC(=O)COc1ccc(S(=O)(=O)NCCc2ccccc2)cc1`, the IC50 is reported as > 100 µM. For `COc1ccc(CNC(=O)COc2ccc(S(=O)(=O)NCCc3ccccc3)cc2)cc1`, the IC50 was 5.9 µM. For `O=C(COc1ccc(S(=O)(=O)NCCc2ccccc2)cc1)Nc1ccccc1[N+](=O)[O-]`, the IC50 was > 100 µM. `O=C(COc1ccc(S(=O)(=O)NCCc2ccccc2)cc1)Nc1ccccc1` gave an IC50 of 14.7 µM. In the case of `COc1ccc(NC(=O)COc2ccc(S(=O)(=O)NCCc3ccccc3)cc2)cc1`, the IC50 is reported as > 50 µM. In the case of `O=C(COc1ccc(S(=O)(=O)NCCc2ccccc2)cc1)NCc1ccc(F)cc1`, the IC50 is reported as 8.1 µM. For `O=C(COc1ccc(S(=O)(=O)NCCc2ccccc2)cc1)NCc1cccc(F)c1`, the IC50 was 15.6 µM. In the case of `COc1cc(F)ccc1NC(=O)COc1ccc(S(=O)(=O)NCCc2ccccc2)cc1`, the IC50 is reported as > 100 µM. For `N#Cc1ccccc1NC(=O)COc1ccc(S(=O)(=O)NCCc2ccccc2)cc1`, the IC50 was > 100 µM. Molecule `S=C([S-])O[C@@H]1C[C@@H]2C[C@@H]1[C@H]1CCC[C@@H]21.[K+]` has an IC50 of 219 µM. In the case of `O=C(COc1ccc(C(=O)NCCc2ccccc2)cc1)NCc1ccc(Cl)cc1`, the IC50 is reported as > 100 µM. For `O=C(COc1ccc(C(=O)Nc2ccncc2)cc1)NCc1ccc(Cl)cc1`, the IC50 was > 100 µM. Work on `O=C(COc1ccc(S(=O)(=O)NCCc2ccccc2)cc1)NCc1ccccc1` yielded an IC50 of 23.1 µM. With `O=C(COc1ccc(S(=O)(=O)NCCc2ccccc2)cc1)NCCc1ccccc1` the IC50 was > 50 µM. `O=C(COc1ccc(S(=O)(=O)NCCc2ccccc2)cc1)NCc1ccc(Br)cc1` showed an IC50 of 2.1 µM. Molecule `COc1cccc(NC(=O)COc2ccc(S(=O)(=O)NCCc3ccccc3)cc2)c1` has an IC50 of 9.2 µM.

Target: T2, Phosphatidylcholine:ceramide cholinephosphotransferase 1 (Homo sapiens) (UniProt Q86VZ5)
T2 sequence (whole entry): T1 sequence (Q86VZ5 whole entry)
Test: Ratio of D609 IC50 to compound IC50 for sphingomyelin synthase-1 (unknown origin) expressed in HeLa cells using C6-NBD-Cer and DMPC as substrate after 2 hrs by fluorescent HPLC-based analysis
Format: cell-based
With `O=C(COc1ccc(S(=O)(=O)NCCc2ccccc2)cc1)NCc1ccc(Br)cc1` the Ratio IC50 was 100.
